# Screening data as filed in PubChem BioAssay.
# Most compounds without a hit are left out; they make up all but 2.9% or so of the library.
# TRPC6 inh – mouse TRPC6 channel inhibitors, primary screen, cell-based, HEK293, membrane potential dye | AID 2553, 2010 | ACh-evoked depolarization; stronger effect = lower value | B-score at 10 µM | 1.1% of 310,000 active | Short transient receptor potential channel 6 (Mus musculus), Q61143;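 active means B-score under library mean minus 3 SD, initial fluorescence not abnormally high, positive integrated signal ratio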;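 further: B-score derived from integrated fluorescence ratio over the kinetic read; more negative B-score means stronger inhibition of depolarization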
# TRPC4 potent – positive allosteric modulators of TRPC4, primary screen, cell-based, mouse TRPC4beta, HEK293 mu-opioid, Fluo-4 calcium. Short transient receptor potential channel 4 (Mus musculus), Q9QUQ5. DAMGO EC20, Fluo-4 Ca2+ flux; stronger effect = higher value. B-score at 10 µM. 0.42% of 310,000 active;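 active means B-score of calcium response area above 5 SD of library B-scores, with initial fluorescence ratio within 5 SD of library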;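 further: B-score of integrated fluorescence ratio over time as area under calcium response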
# Target sequence (Q9QUQ5 whole entry, looked up): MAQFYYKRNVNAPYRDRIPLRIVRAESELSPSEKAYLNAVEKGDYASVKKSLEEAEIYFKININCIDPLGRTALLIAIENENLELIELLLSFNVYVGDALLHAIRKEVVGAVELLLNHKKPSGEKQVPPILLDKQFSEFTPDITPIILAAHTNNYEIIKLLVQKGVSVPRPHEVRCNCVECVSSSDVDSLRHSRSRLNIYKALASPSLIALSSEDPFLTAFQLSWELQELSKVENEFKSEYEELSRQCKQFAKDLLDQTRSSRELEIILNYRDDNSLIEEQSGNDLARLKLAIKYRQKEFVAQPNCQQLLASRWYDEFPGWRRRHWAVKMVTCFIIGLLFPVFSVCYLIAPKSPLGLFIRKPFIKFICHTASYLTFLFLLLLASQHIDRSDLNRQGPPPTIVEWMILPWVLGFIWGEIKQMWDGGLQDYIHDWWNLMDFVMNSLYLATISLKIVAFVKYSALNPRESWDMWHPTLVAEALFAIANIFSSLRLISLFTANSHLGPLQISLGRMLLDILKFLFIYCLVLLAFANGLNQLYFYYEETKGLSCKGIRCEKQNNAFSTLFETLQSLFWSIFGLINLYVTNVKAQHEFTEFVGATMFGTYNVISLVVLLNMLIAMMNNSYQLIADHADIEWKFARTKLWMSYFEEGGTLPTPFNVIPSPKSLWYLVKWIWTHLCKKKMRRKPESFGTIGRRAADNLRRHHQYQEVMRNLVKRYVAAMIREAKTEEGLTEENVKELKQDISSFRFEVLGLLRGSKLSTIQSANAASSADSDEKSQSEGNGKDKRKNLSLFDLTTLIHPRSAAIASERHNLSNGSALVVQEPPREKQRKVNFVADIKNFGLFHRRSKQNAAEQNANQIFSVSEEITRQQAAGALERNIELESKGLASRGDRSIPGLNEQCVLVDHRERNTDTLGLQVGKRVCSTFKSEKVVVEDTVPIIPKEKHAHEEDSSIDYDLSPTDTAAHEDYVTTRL
# TRPC4 block – inhibitors of mouse TRPC4 channel, primary screen, Fluo4 calcium, HEK293 TRPC4beta/mu-opioid cells; Short transient receptor potential channel 4 (Mus musculus), Q9QUQ5; B-score at 10 µM; DAMGO-evoked Fluo4 calcium flux; stronger effect = lower value; 0.39% of 300,000 active; AID 2247, 2010;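 active means B-score over 3 SD under the library average, no early fluorescence shift, positive overall ratio signal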
#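 Material: HEK293 cells with stable TRPC4beta plus mu-opioid receptor expression; probe or stimulus: DAMGO in two steps, submaximal then maximal; technique: Fluo4 calcium fluorescence by kinetic imaging, 5 s 1 Hz baseline; measure: integrated fluorescence ratio relative to baseline, converted to per-well B score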
# Kir21 block – inhibitors of mouse Kir2.1 inward-rectifier potassium channel; Inward rectifier potassium channel 2 (Mus musculus), P35561; HEK293-Kir2.1, FluxOR thallium flux fluorescence; stronger effect = lower value; B-score at 10 µM; 0.85% of 310,000 active;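 active means fluorescence ratio B-score at or below minus 3 SD of library scores, with starting-brightness B-score within 2 SD, cut at about -4.2 in these data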;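 further: channel flux triggered by added potassium and thallium sulfate stimulus; B-score of peak minus minimum fluorescence over baseline after thallium stimulus; more negative B-score means stronger Kir2.1 block with less thallium influx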
# TRPC4 act – activators of mouse TRPC4 channel, primary screen, Fluo4 calcium, HEK293 TRPC4beta/mu-opioid cells; Fluo4 calcium fluorescence; stronger effect = higher value; B-score at 10 µM; 0.49% of 310,000 active; AID 2237, 2010;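 active means B-score above 5 SD of library B-scores, and initial fluorescence ratio not above library mean plus 5 SD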;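 further: positive B-score marks a calcium rise read as TRPC4 activation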
#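 system = HEK293 cells stably co-expressing mouse TRPC4beta and mu-opioid receptor | schedule = Fluo4 dye loading 45 min at room temperature, 110 s recording | measure = B-scored integrated calcium fluorescence ratio | signal = Fluo4 calcium-sensitive dye fluorescence, kinetic, 1 Hz baseline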
# TRPC6 activator – mouse TRPC6 channel activators, primary screen, cell-based, HEK293, membrane potential dye; B-score at 10 µM; HEK293-TRPC6 membrane potential dye fluorescence; stronger effect = higher value; Short transient receptor potential channel 6 (Mus musculus), Q61143; 0.13% of 310,000 active;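 active means B-score of the integrated fluorescence ratio above library mean plus 3 SD, and starting fluorescence ratio within library mean plus 5 SD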;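 further: higher score means more depolarization so channel activation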
# TRPC4 spec 2 – second selectivity test of TRPC6 inhibitors: effect on mouse TRPC4 | HEK293 TRPC4/MOR, membrane potential dye fluorescence; channel activated by saturating DAMGO dose | inhibition, % at 10 µM | 42% of 920 active | AID 2776 | shares compounds with TRPC6 inh;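 active means compounds whose fluorescence signal differed from control wells by over 3 SD, either direction, in both duplicate plates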
# TRPC4 spec – mouse TRPC4 modulation by TRPC6 hits, confirmation, selectivity assay for TRPC6 inhibitor project, cell-based, HEK293 TRPC4/mu-opioid, membrane potential dye; shares compounds with TRPC6 inh; membrane potential fluorescence; activity change, negative = inhibition, % at 10 µM; 61% of 920 active; AID 2777, 2010;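 active means rise or fall in signal beyond 3 SD of buffer-only wells in both replicate plates, either sign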;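 further: integrated kinetic ratio of fluorescence range over baseline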
# HEK293 MPD ctr 2-1 – nonspecific membrane potential effects, parental HEK293, confirmation, counter-screen for TRPC6 inhibitor project, cell-based, second counter screen | signal change vs control, % at 10 µM | 31% of 920 active | parental HEK293 membrane potential dye fluorescence; maximal acetylcholine challenge after compound addition | AID 2779, 2010 | shares compounds with TRPC6 inh;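 active means membrane potential signal moving either way by over 3 SD of the maximum-effect control, in both duplicate plates, meaning non-specific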
# HEK293 MPD ctr-1 – membrane potential modulation in parental HEK293, confirmation, counter-screen for TRPC6 inhibitor project, cell-based. shares compounds with TRPC6 inh. parental HEK293 membrane potential dye fluorescence. membrane potential signal change, % at 10 µM. 60% of 920 active;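 active means membrane potential signal shifting up or down by more than 3 SD of buffer-only wells, on both duplicate plates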
# HEK293 MPD ctr-2 – parental HEK293 membrane potential modulation, confirmation, counter-screen for TRPC6 modulator project, cell-based; shares compounds with TRPC6 inh; membrane potential dye fluorescence; membrane potential signal change, % at 10 µM; 51% of 2,400 active; AID 488924, 2010;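 active means membrane potential signal moves up or down beyond 5 SD from buffer-only wells, on both duplicate plates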
# HEK293 MPD ctr 2-2 – second counter-screen for TRPC6 modulators: effect in parental HEK293 cells; 14% of 2,400 active; shares compounds with TRPC6 inh; inhibition, % at 10 µM; membrane potential dye fluorescence; after compound, maximal acetylcholine stimulation;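 active means membrane potential signal drops by more than 5 SD from the mean control signal, in both duplicate plates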;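 further: plate controls were acetylcholine ECmax control wells for no effect and buffer only wells for full effect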
# TRPC4/MOR mod – TRPC4 modulation by TRPC6 hit compounds, confirmation, selectivity assay for TRPC6 modulator project, cell-based, HEK293 TRPC4/mu-opioid, membrane potential dye, mouse | membrane potential fluorescence | shares compounds with TRPC6 inh | 69% of 2,400 active | percent change from control (negative = decrease, positive = increase), % at 10 µM | AID 488927, 2010;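 active means membrane potential signal moved up or down beyond 5 SD of buffer control wells, in both duplicate plates, actives on both sides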;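 further: plate controls were assay buffer wells for no effect and DAMGO maximal-effect wells for full effect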
# TRPC4 ctr inh 2 – mouse TRPC4 off-target activity of TRPC6 modulators, second screen | shares compounds with TRPC6 inh | HEK293 TRPC4/mu-opioid, membrane potential dye fluorescence; stimulated with maximal-effect DAMGO | inhibition, % at 10 µM | 55% of 2,400 active | AID 488928;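 active means drop in membrane potential signal beyond 5 SD of the control wells in both duplicate plates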;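 further: TRPC4 counter screen for TRPC6 hits run under conditions tuned for TRPC6 not TRPC4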
# TRPC6 block conf – mouse TRPC6 channel inhibitors, confirmation, HEK293 cells, membrane potential dye, duplicate; ACh-evoked depolarization; inhibition, % at 10 µM; 43% of 3,300 active; shares compounds with TRPC6 inh;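 active means fluorescence ratio falls more than 5 SD below the full-stimulation control mean, in both duplicate runs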;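 further: integrated fluorescence ratio of peak minus minimum over baseline after agonist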
# TRPC6 act conf – mouse TRPC6 channel activators, confirmation, HEK293 cells, membrane potential dye, duplicate. activation, % at 10 µM. 11% of 2,800 active. HEK293-TRPC6 membrane potential dye fluorescence, FDSS. shares compounds with TRPC6 inh;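 active means ratio signal rise beyond 5 SD above unstimulated control wells' mean, seen in both duplicate runs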;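 further: plate controls were buffer EC0 wells for no effect and acetylcholine ECmax response for full effect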
# Active calls of the source: *; i = inactive; nt = no result shown; + = active, no number.
SMILES,TRPC6 inh,TRPC4 potent,TRPC4 block,Kir21 block,TRPC4 act,TRPC6 activator,HEK293 MPD ctr-2,HEK293 MPD ctr 2-2,TRPC4/MOR mod,TRPC4 ctr inh 2,TRPC6 block conf,TRPC6 act conf,others
COc1ccc(S(=O)(=O)N2CCC(C(=O)NCc3ccncc3)CC2)cc1,i,i,i,-0.41,i,i,nt,nt,nt,nt,nt,nt,
CCc1[nH]nc(C(=O)NC2CCCc3c2cnn3-c2cc(C)cc(C)c2)c1C (stereo not drawn),i,i,i,1.97,i,i,nt,nt,nt,nt,nt,nt,
O=C1/C(=C/c2ccccc2)Nc2ccccc21,i,i,i,-2.46,83*,70.2*,+,+,309.0%*,i,nt,587.0%*,
COC(=O)c1ccc(NC(=O)c2snnc2-c2ccccc2)cc1,-7.33*,i,i,0.99,i,i,nt,nt,nt,nt,92.8%*,nt,TRPC4 spec 2=i;TRPC4 spec=i;HEK293 MPD ctr 2-1=i;HEK293 MPD ctr-1=i
Cc1ccc(NC(=S)NCC(C)C)cc1,-7.23*,i,i,-1.42,i,i,nt,nt,nt,nt,i,i,TRPC4 spec 2=i;TRPC4 spec=i;HEK293 MPD ctr 2-1=i;HEK293 MPD ctr-1=i
COc1ccc(COCC(O)CN2CCC(CN3C(=O)c4cccc5cccc(c45)C3=O)CC2)cc1OC (stereo not drawn),-5.77*,i,i,0.15,i,i,-147.0%*,i,-30.5%*,87.5%*,69.0%*,i,
CSCc1ccc(C(=O)N2CCCC(Nc3ccc4c(c3)OCCO4)C2)o1 (stereo not drawn),i,i,i,0.76,i,i,nt,nt,nt,nt,nt,nt,
CCOC(=O)c1ccc2[nH]cc(C(C)=O)c(=O)c2c1,-7.47*,i,i,0.18,i,i,nt,nt,nt,nt,i,i,TRPC4 spec 2=i;TRPC4 spec=-25.6%*;HEK293 MPD ctr 2-1=i;HEK293 MPD ctr-1=-422.5%*
Cc1ccc(C)c(N(C(=O)c2snc(C(N)=O)c2N)C(C(=O)NCC2CCCO2)c2cccs2)c1 (stereo not drawn),i,i,i,-1.47,i,i,nt,nt,nt,nt,nt,nt,
N#Cc1cc2sc3nc4ccccc4n3c2cc1C#N,i,i,i,-0.31,i,i,nt,nt,nt,nt,nt,nt,
COc1cccc(OC)c1OCCNCC1COc2ccccc2O1 (stereo not drawn),-5.59*,i,i,-1.49,i,i,144.0%*,i,27.0%*,38.5%*,i,nt,
CC1CCc2c(sc3ncnc(SC(C)C(=O)NCC4CCCO4)c23)C1 (stereo not drawn),i,i,i,0.36,i,i,nt,nt,nt,nt,nt,nt,
COc1ccc(CN(CCC(c2ccccc2)c2ccc(OC(C)C)cc2)C(=O)CCl)cc1OC (stereo not drawn),i,i,i,0.23,i,i,nt,nt,nt,nt,nt,nt,
Cc1ccc(NNc2c(C)nc3ccccc3nc2=O)cc1,i,i,i,1.58,i,i,nt,nt,nt,nt,nt,nt,
OCC1(Cc2ccccc2Cl)CCN(C/C=C/c2ccccc2)CC1,-5.3*,i,i,-1.59,i,i,131.5%*,i,25.0%*,59.5%*,i,nt,
COc1ccccc1C(=O)C1CCCN(C(=O)c2cn3cc(Cl)ccc3n2)C1 (stereo not drawn),-8.19*,i,i,-0.2,i,i,nt,nt,nt,nt,i,i,TRPC4 spec 2=i;TRPC4 spec=0.1%*;HEK293 MPD ctr 2-1=i;HEK293 MPD ctr-1=0.3%*
CCCCOc1ccc(S(=O)(=O)N2CCCCCC2)cc1,-5.63*,i,i,-0.41,i,i,i,i,i,i,46.0%*,i,
CCc1noc(C)c1C(=O)NNC(=O)COc1ccc(C)cc1,i,i,i,0.56,i,i,nt,nt,nt,nt,nt,nt,
N#Cc1ccccc1OCCCN1CCC(Cc2ccccc2)CC1,i,i,i,-1.78,i,i,nt,nt,nt,nt,nt,nt,
CCOC(=O)CNS(=O)(=O)c1ccc(S(=O)(=O)N2CCCC2)cc1,-7.85*,i,i,0.35,i,i,nt,nt,nt,nt,i,i,TRPC4 spec 2=i;TRPC4 spec=i;HEK293 MPD ctr 2-1=i;HEK293 MPD ctr-1=i
CN(C)S(=O)(=O)c1ccc(NC(=O)CN2C(=O)NC3(CCCC3)C2=O)cc1,i,i,i,-0.34,i,i,nt,nt,nt,nt,nt,nt,
Cc1ccc(C(=O)Nc2nc3ccccc3n2CCN2CCCC2)cc1,-11.2*,i,i,-1.81,i,i,-130.5%*,74.0%*,-30.5%*,88.5%*,91.5%*,i,
